Test results as given in ChEMBL document CHEMBL1127826, “Inhibitors of acyl-CoA:cholesterol acyltransferase (ACAT). 7. Development of a series of substituted N-phenyl-N'-[(1-phenylcyclopentyl)methyl]ureas with enhanced hypocholesterolemic activity” (J Med Chem, 1994).

Tests used:
[1] = target: T1, Acyl-CoA:cholesterol acyltransferase (Oryctolagus cuniculus, UniProt Q95214); assay: Tested for in vitro inhibition against Acyl coenzyme A:cholesterol acyltransferase of intestinal microsomes in cholesterol-fed rabbits; parameters: species or system Microsome
T1 sequence (Q95214 whole entry): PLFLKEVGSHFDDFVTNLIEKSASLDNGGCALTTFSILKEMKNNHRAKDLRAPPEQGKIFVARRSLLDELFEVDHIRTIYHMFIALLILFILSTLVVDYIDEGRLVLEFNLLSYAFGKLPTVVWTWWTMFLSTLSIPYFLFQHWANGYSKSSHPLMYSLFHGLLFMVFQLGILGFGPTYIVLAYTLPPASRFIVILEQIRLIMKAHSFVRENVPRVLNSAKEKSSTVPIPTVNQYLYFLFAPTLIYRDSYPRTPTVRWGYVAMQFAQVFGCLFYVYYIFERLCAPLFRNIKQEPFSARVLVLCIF
Outline: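 Microsomes were prepared from intestine of cholesterol-fed rabbits. ACAT activity was measured using [1-14C]oleoyl-CoA as substrate. Each determination was run in triplicate.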

[2] = Compound was evaluated for the distribution coefficient at pH 7.4; type: physicochemical; conditions: octanol/water
Rattus norvegicus [3] = assay: Compound was evaluated in experiment 2 for Change in total cholesterol at 10 (mg/kg) dose; type: functional
Outline: (§1)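 Chronic model in male Sprague-Dawley rats (200-225 g). Rats were fed chow with peanut oil 5.5%, cholesterol 1.5% and cholic acid ad libitum for 2 weeks. Test article was given by gavage once daily (morning) in the second week, as a CMC/Tween aqueous suspension. Blood was taken by cardiac puncture under ether 24 h after the last dose. Plasma total, HDL and nonHDL cholesterol were measured with an Abbott VP analyzer using dextran sulfate precipitation, reported as mg/dL and % change from control. Controls were cholesterol-fed rats and rats switched to chow in week 2.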

Rattus norvegicus [4] = assay: Compound was evaluated in experiment 2 for Change in total cholesterol at 3 (mg/kg) dose; type: functional; outline: as §1
Rattus norvegicus [5] = assay: Compound was evaluated in experiment 2 for Change in total cholesterol at 30 (mg/kg) dose; type: functional; outline: as §1
Rattus norvegicus [6] = assay: Compound was evaluated for the percentage change in total cholesterol in peanut oil (5.5%)-cholic acid (0.3%)-cholesterol (1.5%)-fed rat at 30 mg/kg; type: functional
Rattus norvegicus [7] = species: Rattus norvegicus; assay: Percent change in total cholesterol in peanut oil (5.5%)-, cholic acid (0.3%)-, Cholesterol (1.5%)-fed rats after a single dose.; type: functional
Outline: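 Male Sprague-Dawley rats (200-225 g), n=5-7/group, given a single oral dose at 4 p.m. as a suspension in 1.5% CMC/0.2% Tween-20 in water (50 mg/kg); controls received vehicle alone. The rats then had free access to chow with peanut oil, cholesterol and cholic acid. At 8 a.m. next day they were bled by cardiac puncture under ether, and serum total cholesterol was measured as % change versus controls (unpaired two-tailed t-test).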

Rattus norvegicus [8] = assay: Compound was evaluated in experiment 2 for Change in High density lipoproteins at 1 (mg/kg) dose; type: functional; outline: as §1
Rattus norvegicus [9] = assay: Compound was evaluated in experiment 2 for Change in High density lipoproteins at 10 (mg/kg) dose; type: functional; outline: as §1
Rattus norvegicus [10] = assay: Compound was evaluated in experiment 2 for Change in High density lipoproteins at 3 (mg/kg) dose; type: functional; outline: as §1
Rattus norvegicus [11] = assay: Compound was evaluated in experiment 2 for Change in High density lipoproteins at 30 (mg/kg) dose; type: functional; outline: as §1
Rattus norvegicus [12] = assay: Compound was evaluated in experiment 2 for change in non High density lipoprotein at the doses at 10 (mg/kg) dose; type: functional; outline: as §1
Rattus norvegicus [13] = assay: Compound was evaluated in experiment 2 for change in non High density lipoprotein at the doses at 3 (mg/kg) dose; type: functional; outline: as §1
Rattus norvegicus [14] = assay: Compound was evaluated in experiment 2 for change in non High density lipoprotein at the doses at 30 (mg/kg) dose; type: functional
Outline: (§2)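 Male Sprague-Dawley rats (200-225 g) were fed chow with peanut oil (5.5%), cholesterol (1.5%) and cholic acid (0.5%) ad libitum for 2 weeks. During week 2 they were gavaged daily each morning with compound in aqueous CMC/Tween suspension. Controls were fed the cholesterol diet for 2 weeks, or switched to chow for week 2. Rats were bled by cardiac puncture under ether 24 h post-dose. Plasma HDL-C was measured after dextran sulfate precipitation, along with nonHDL-C. Values are given in mg/dL and as % change from control.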

Rattus norvegicus [15] = assay: Compound was evaluated in experiment 2 for High density lipoproteins at 1 (mg/kg) dose; type: functional; outline: as §1
Rattus norvegicus [16] = assay: Compound was evaluated in experiment 2 for High density lipoproteins at 10 (mg/kg) dose; type: functional; outline: as §1
Rattus norvegicus [17] = assay: Compound was evaluated in experiment 2 for High density lipoproteins at 3 (mg/kg) dose; type: functional; outline: as §1
Rattus norvegicus [18] = assay: Compound was evaluated in experiment 2 for High density lipoproteins at 30 (mg/kg) dose; type: functional; outline: as §1
Rattus norvegicus [19] = assay: Compound was evaluated in experiment 2 for Total cholesterol at 30 (mg/kg) dose; type: functional; outline: as §1
Rattus norvegicus [20] = assay: Compound was evaluated in experiment 2 for non High density lipoproteins at 1 (mg/kg) dose; type: functional; outline: as §2
Rattus norvegicus [21] = assay: Compound was evaluated in experiment 2 for non High density lipoproteins at 10 (mg/kg) dose; type: functional; outline: as §2
Rattus norvegicus [22] = assay: Compound was evaluated in experiment 2 for non High density lipoproteins at 3 (mg/kg) dose; type: functional; outline: as §2
Rattus norvegicus [23] = assay: Compound was evaluated in experiment 2 for non High density lipoproteins at 30 (mg/kg) dose; type: functional; outline: as §2
Rattus norvegicus [24] = assay: Compound was evaluated in experiment 2 for Total cholesterol at 1 (mg/kg) dose; type: functional; outline: as §1
Rattus norvegicus [25] = assay: Compound was evaluated in experiment 2 for Total cholesterol at 10 (mg/kg) dose; type: functional; outline: as §1
Rattus norvegicus [26] = assay: Compound was evaluated in experiment 2 for Total cholesterol at 3 (mg/kg) dose; type: functional; outline: as §1
Rattus norvegicus [27] = assay: Compound was evaluated in experiment 1 for Change in High density lipoproteins at 0.3 (mg/kg) dose; type: functional; outline: as §1
Rattus norvegicus [28] = assay: Compound was evaluated in experiment 1 for Change in High density lipoproteins at 1.0 (mg/kg) dose; type: functional; outline: as §1
Rattus norvegicus [29] = assay: Compound was evaluated in experiment 1 for Change in total cholesterol at 0.3 (mg/kg) dose; type: functional; outline: as §1
Rattus norvegicus [30] = assay: Compound was evaluated in experiment 1 for Change in total cholesterol at 1.0 (mg/kg) dose; type: functional; outline: as §1
Rattus norvegicus [31] = assay: Compound was evaluated in experiment 1 for Change in total cholesterol at 10 (mg/kg) dose; type: functional; outline: as §1
Rattus norvegicus [32] = assay: Compound was evaluated in experiment 1 for Change in total cholesterol at 3.0 (mg/kg) dose; type: functional; outline: as §1
Rattus norvegicus [33] = assay: Compound was evaluated for the percentage change in total cholesterol in peanut oil (5.5%)-cholic acid (0.3%)-cholesterol (1.5%)-fed rats at 30 mg/kg; type: functional
Rattus norvegicus [34] = assay: Compound was evaluated in experiment 1 for Change in High density lipoproteins at 10 (mg/kg) dose; type: functional; outline: as §1
Rattus norvegicus [35] = assay: Compound was evaluated in experiment 1 for Change in High density lipoproteins at 3.0 (mg/kg) dose; type: functional; outline: as §1
Rattus norvegicus [36] = assay: Compound was evaluated in experiment 1 for change in non High density lipoprotein at the doses at 0.3 (mg/kg) dose; type: functional; outline: as §1
Rattus norvegicus [37] = assay: Compound was evaluated in experiment 1 for change in non High density lipoprotein at the doses at 10 (mg/kg) dose; type: functional; outline: as §1
Rattus norvegicus [38] = assay: Compound was evaluated in experiment 1 for change in non High density lipoprotein at the doses at 3.0 (mg/kg) dose; type: functional; outline: as §1
Rattus norvegicus [39] = assay: Compound was evaluated in experiment 1 for change in non High density lipoprotein at the doses at 1.0 (mg/kg) dose; type: functional; outline: as §1
Rattus norvegicus [40] = assay: Compound was evaluated in experiment 1 for High density lipoproteins at 0.3 (mg/kg) dose; type: functional; outline: as §1
Rattus norvegicus [41] = assay: Compound was evaluated in experiment 1 for High density lipoproteins at 1.0 (mg/kg) dose; type: functional; outline: as §1
Rattus norvegicus [42] = assay: Compound was evaluated in experiment 1 for High density lipoproteins at 10 (mg/kg) dose; type: functional; outline: as §1
Rattus norvegicus [43] = assay: Compound was evaluated in experiment 1 for High density lipoproteins at 3.0 (mg/kg) dose; type: functional; outline: as §1
Rattus norvegicus [44] = assay: Compound was evaluated in experiment 1 for non High density lipoproteins at 0.3 (mg/kg) dose; type: functional; outline: as §1
Rattus norvegicus [45] = assay: Compound was evaluated in experiment 1 for non High density lipoproteins at 1.0 (mg/kg) dose; type: functional; outline: as §1
Rattus norvegicus [46] = assay: Compound was evaluated in experiment 1 for non High density lipoproteins at 10 (mg/kg) dose; type: functional; outline: as §1
Rattus norvegicus [47] = assay: Compound was evaluated in experiment 1 for non High density lipoproteins at 3.0(mg/kg) dose; type: functional; outline: as §1
Rattus norvegicus [48] = assay: Compound was evaluated in experiment 1 for Total cholesterol at 0.3 (mg/kg) dose; type: functional; parameters: unit not given beside the values; outline: as §1
Rattus norvegicus [49] = assay: Compound was evaluated in experiment 1 for Total cholesterol at 1.0 (mg/kg) dose; type: functional; parameters: unit not given beside the values; outline: as §1
Rattus norvegicus [50] = assay: Compound was evaluated in experiment 1 for Total cholesterol at 10 (mg/kg) dose; type: functional; parameters: unit not given beside the values; outline: as §1
Rattus norvegicus [51] = assay: Compound was evaluated in experiment 1 for Total cholesterol at 3.0 (mg/kg) dose; type: functional; parameters: unit not given beside the values; outline: as §1

## CC(C)c1cccc(C(C)C)c1NC(=O)NCC1(c2cccc(CN(C)C)c2)CCCC1
[1]
  IC50: 63 nM
[2]
  logD: 4.8
Rattus norvegicus [3]
  Change TC: -33%
Rattus norvegicus [4]
  Change TC: -23%
Rattus norvegicus [5]
  Change TC: -66%
Rattus norvegicus [6]
  Delta TC: -55%
Rattus norvegicus [7]
  Delta TC: -22%
Rattus norvegicus [8]
  Change HDL -C: 8%
Rattus norvegicus [9]
  Change HDL -C: 77%
Rattus norvegicus [10]
  Change HDL -C: 31%
Rattus norvegicus [11]
  Change HDL -C: 154%
Rattus norvegicus [12]
  Change non HDL-C: -38%
Rattus norvegicus [13]
  Change non HDL-C: -25%
Rattus norvegicus [14]
  Change non HDL-C: -76%
Rattus norvegicus [15]
  HDL-C: 14
Rattus norvegicus [16]
  HDL-C: 23
Rattus norvegicus [17]
  HDL-C: 17
Rattus norvegicus [18]
  HDL-C: 33
Rattus norvegicus [19]
  TC: 101
Rattus norvegicus [20]
  Non-HDL-C: 278
Rattus norvegicus [21]
  Non-HDL-C: 177
Rattus norvegicus [22]
  Non-HDL-C: 212
Rattus norvegicus [23]
  Non-HDL-C: 68
Rattus norvegicus [24]
  TC: 292
Rattus norvegicus [25]
  TC: 200
Rattus norvegicus [26]
  TC: 229

## CC(C)c1cccc(C(C)C)c1NC(=O)NCC1(c2cccc(CN3CCN(C)CC3)c2)CCCC1
[1]
  IC50: 16 nM
[2]; read-out: logD
  logD: 5.28
Rattus norvegicus [27]
  Change HDL -C: 2%
Rattus norvegicus [28]
  Change HDL -C: 27%
Rattus norvegicus [29]
  Change TC: 3%
Rattus norvegicus [30]
  Change TC: -33%
Rattus norvegicus [31]
  Change TC: -51%
Rattus norvegicus [32]
  Change TC: -24%
Rattus norvegicus [33]
  Delta TC: -66%
Rattus norvegicus [7]
  Delta TC: -21%
Rattus norvegicus [34]
  Change HDL -C: 60%
Rattus norvegicus [35]
  Change HDL -C: 8%
Rattus norvegicus [36]
  Change non HDL-C: 3%
Rattus norvegicus [37]
  Change non HDL-C: -55%
Rattus norvegicus [38]
  Change non HDL-C: -25%
Rattus norvegicus [39]
  Change non HDL-C: -36%
Rattus norvegicus [40]
  HDL-C: 12
Rattus norvegicus [41]
  HDL-C: 15
Rattus norvegicus [42]
  HDL-C: 19
Rattus norvegicus [43]
  HDL-C: 12
Rattus norvegicus [44]
  Non-HDL-C: 313
Rattus norvegicus [45]
  Non-HDL-C: 195
Rattus norvegicus [46]
  Non-HDL-C: 135
Rattus norvegicus [47]
  Non-HDL-C: 227
Rattus norvegicus [48]
  TC: 325
Rattus norvegicus [49]
  TC: 209
Rattus norvegicus [50]
  TC: 154
Rattus norvegicus [51]
  TC: 239
